Test results reported in ChEMBL document CHEMBL4270668, “Design, Synthesis, Molecular Dynamics Simulation, and Functional Evaluation of a Novel Series of 26RFa Peptide Analogues Containing a Mono- or Polyalkyl Guanidino Arginine Derivative” (J Med Chem, 2018).
Starred links: 1 amine or outer side, 2 acyl side, 3 side chain; linkers in the order of their positions; H or OH if unused. Non-standard residues stand in square brackets, D forms with d. Residues, ends and D or L forms follow the SMILES beside them. X25 = C/N=C(/NCCCC[C@H](N[*:1])C(=O)[*:2])N(C)C; X11 = CC(C)CNC(=N)NCCCC[C@H](N[*:1])C(=O)[*:2]; X14 = CCN(CC)C(=N)NCCCC[C@H](N[*:1])C(=O)[*:2]; X16 = CC(C)CNC(=N)NCCC[C@H](N[*:1])C(=O)[*:2]; X18 = C/N=C(/NCC[C@H](N[*:1])C(=O)[*:2])N(C)C; X24 = N=C(NCCCC[C@H](N[*:1])C(=O)[*:2])N1CCC1; X17 = CC(C)CNC(=N)NCC[C@H](N[*:1])C(=O)[*:2]; X19 = C/N=C(\NC)NCCCC[C@H](N[*:1])C(=O)[*:2]; X2 = CCN(C)C(=N)NCCCC[C@H](N[*:1])C(=O)[*:2]; X21 = CCN(C)C(=N)NCCC[C@H](N[*:1])C(=O)[*:2]; X8 = CCN(CC)C(=N)NCCC[C@H](N[*:1])C(=O)[*:2]; X12 = CCCNC(=N)NCCCC[C@H](N[*:1])C(=O)[*:2]; X3 = CN(C)C(=N)NCCCC[C@H](N[*:1])C(=O)[*:2]; X5 = CCN(CC)C(=N)NCC[C@H](N[*:1])C(=O)[*:2]; X6 = N=C(NCCC[C@H](N[*:1])C(=O)[*:2])N1CCC1; X13 = C/N=C(\NC)NCC[C@H](N[*:1])C(=O)[*:2]; X20 = CCNC(=N)NCCCC[C@H](N[*:1])C(=O)[*:2]; X23 = CN(C)C(=N)NCC[C@H](N[*:1])C(=O)[*:2]; X7 = CCN(C)C(=N)NCC[C@H](N[*:1])C(=O)[*:2]; X9 = N=C(NCC[C@H](N[*:1])C(=O)[*:2])N1CCC1; X10 = CNC(=N)NCCCC[C@H](N[*:1])C(=O)[*:2]; X22 = CCCNC(=N)NCC[C@H](N[*:1])C(=O)[*:2]; Arg(ω-nPr) = CCCNC(=N)NCCC[C@H](N)C(=O)O; X15 = CCNC(=N)NCC[C@H](N[*:1])C(=O)[*:2]; Arg(Me2s) = CN=C(NC)NCCC[C@H](N)C(=O)O; X4 = CNC(=N)NCC[C@H](N[*:1])C(=O)[*:2]; Arg(Et) = CCNC(=N)NCCC[C@H](N)C(=O)O; Arg(Me) = CNC(=N)NCCC[C@H](N)C(=O)O; hArg = N=C(N)NCCCC[C@H](N)C(=O)O; Agb = N=C(N)NCC[C@H](N)C(=O)O

Key:
[1] = target: T1, Pyroglutamylated RF-amide peptide receptor (Homo sapiens, UniProt Q96P65); assay: Agonist activity at human QRFPR expressed in CHO cells co-expressing Galpha16 assessed as increase Ca2+ mobilization after 3 mins by Fluo-4 AM-based scanning fluorometery; format: functional, cell-based
T1 sequence (Q96P65 whole entry): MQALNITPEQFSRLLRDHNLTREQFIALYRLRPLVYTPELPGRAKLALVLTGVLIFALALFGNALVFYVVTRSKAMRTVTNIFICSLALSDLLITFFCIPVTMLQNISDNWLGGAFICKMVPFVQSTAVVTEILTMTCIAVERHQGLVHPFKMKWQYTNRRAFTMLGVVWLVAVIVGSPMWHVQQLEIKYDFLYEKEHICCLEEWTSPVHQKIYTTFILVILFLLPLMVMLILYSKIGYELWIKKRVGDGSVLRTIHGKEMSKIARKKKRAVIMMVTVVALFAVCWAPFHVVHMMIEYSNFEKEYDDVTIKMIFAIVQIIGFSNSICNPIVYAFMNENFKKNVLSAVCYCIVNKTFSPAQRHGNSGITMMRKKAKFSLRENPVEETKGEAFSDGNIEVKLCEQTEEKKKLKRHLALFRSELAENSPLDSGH
Method in brief: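 CHO-Gα16 cells stably expressing human QRFPR, seeded at 40,000 cells/well 24 h ahead. Loaded 1 h with 2 µM Fluo-4 AM plus 0.01% pluronic acid, washed, then 30 min in HBSS with 2.5 mM probenecid and 5 mM HEPES. Compounds added at final 10^-11 to 10^-5 M; fluorescence recorded 3 min on a scanning fluorometer. EC50 from sigmoidal variable-slope fits, ≥3 experiments in triplicate.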

[2] = target: T1, Pyroglutamylated RF-amide peptide receptor; assay: Antagonist activity at human QRFPR expressed in CHO cells co-expressing Galpha16 assessed as inhibition of 26RFa-induced Ca2+ mobilization preincubated for 15 mins followed by agonist addition measured after 3 mins by Fluo-4 AM-based scanning fluorometery; format: functional, cell-based
Method in brief: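 CHO-Gα16-hQRFPR cells loaded 1 h with 2 µM Fluo-4 AM, then incubated 15 min with graded compound. A 10^-7 M final 26RFa pulse was given during recording. Background subtracted, baseline normalized to 100%, peak fluorescence taken per concentration. IC50 from sigmoidal variable-slope fits, ≥3 experiments in triplicate. Maximal effect at 10^-4 M expressed as % inhibition of the 26RFa (10^-7 M) response.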

EC50 [1] [µM]	IC50 [2] [µM]	Molecule
1.5	–	CC(C)CNC(=N)NCCC[C@H](NC(=O)[C@H](Cc1ccccc1)NC(=O)[C@H](CO)NC(=O)[C@H](Cc1ccccc1)NC(=O)CNC(=O)CN)C(=O)N[C@@H](Cc1ccccc1)C(N)=O (H-GGFSF[X16]F-NH2)
> 100	> 100	CC(C)CNC(=N)NCC[C@H](NC(=O)[C@H](Cc1ccccc1)NC(=O)[C@H](CO)NC(=O)[C@H](Cc1ccccc1)NC(=O)CNC(=O)CN)C(=O)N[C@@H](Cc1ccccc1)C(N)=O (H-GGFSF[X17]F-NH2)
> 100	> 100	CCCNC(=N)NCC[C@H](NC(=O)[C@H](Cc1ccccc1)NC(=O)[C@H](CO)NC(=O)[C@H](Cc1ccccc1)NC(=O)CNC(=O)CN)C(=O)N[C@@H](Cc1ccccc1)C(N)=O (H-GGFSF[X22]F-NH2)
> 100	> 100	CCN(CC)C(=N)NCCCC[C@H](NC(=O)[C@H](Cc1ccccc1)NC(=O)[C@H](CO)NC(=O)[C@H](Cc1ccccc1)NC(=O)CNC(=O)CN)C(=O)N[C@@H](Cc1ccccc1)C(N)=O (H-GGFSF[X14]F-NH2)
0.0069	–	CNC(=N)NCCC[C@H](NC(=O)[C@H](Cc1ccccc1)NC(=O)[C@H](CO)NC(=O)[C@H](Cc1ccccc1)NC(=O)CNC(=O)CNC(=O)[C@H](CCCCN)NC(=O)[C@H](CCCCN)NC(=O)[C@H](CCCNC(=N)N)NC(=O)[C@H](CO)NC(=O)[C@H](Cc1ccc(O)cc1)NC(=O)CNC(=O)[C@H](CC(N)=O)NC(=O)[C@H](CC(C)C)NC(=O)[C@H](CCC(=O)O)NC(=O)[C@H](CCC(=O)O)NC(=O)[C@H](C)NC(=O)[C@H](CC(C)C)NC(=O)[C@H](CC(N)=O)NC(=O)CNC(=O)[C@H](CC(C)C)NC(=O)[C@@H]1CCCN1C(=O)CNC(=O)[C@H](CO)NC(=O)[C@@H](N)[C@@H](C)O)C(=O)N[C@@H](Cc1ccccc1)C(N)=O (H-TSGPLGNLAEELNGYSRKKGGFSF[Arg(Me)]F-NH2)
> 100	> 100	CCN(C)C(=N)NCCCC[C@H](NC(=O)[C@H](Cc1ccccc1)NC(=O)[C@H](CO)NC(=O)[C@H](Cc1ccccc1)NC(=O)CNC(=O)CN)C(=O)N[C@@H](Cc1ccccc1)C(N)=O (H-GGFSF[X2]F-NH2)
> 100	> 100	CN(C)C(=N)NCC[C@H](NC(=O)[C@H](Cc1ccccc1)NC(=O)[C@H](CO)NC(=O)[C@H](Cc1ccccc1)NC(=O)CNC(=O)CN)C(=O)N[C@@H](Cc1ccccc1)C(N)=O (H-GGFSF[X23]F-NH2)
> 100	> 100	CCN(C)C(=N)NCCC[C@H](NC(=O)[C@H](Cc1ccccc1)NC(=O)[C@H](CO)NC(=O)[C@H](Cc1ccccc1)NC(=O)CNC(=O)CN)C(=O)N[C@@H](Cc1ccccc1)C(N)=O (H-GGFSF[X21]F-NH2)
2.75	–	CC(C)CNC(=N)NCCCC[C@H](NC(=O)[C@H](Cc1ccccc1)NC(=O)[C@H](CO)NC(=O)[C@H](Cc1ccccc1)NC(=O)CNC(=O)CN)C(=O)N[C@@H](Cc1ccccc1)C(N)=O (H-GGFSF[X11]F-NH2)
> 100	> 100	CCNC(=N)NCC[C@H](NC(=O)[C@H](Cc1ccccc1)NC(=O)[C@H](CO)NC(=O)[C@H](Cc1ccccc1)NC(=O)CNC(=O)CN)C(=O)N[C@@H](Cc1ccccc1)C(N)=O (H-GGFSF[X15]F-NH2)
> 100	> 100	CCN(CC)C(=N)NCC[C@H](NC(=O)[C@H](Cc1ccccc1)NC(=O)[C@H](CO)NC(=O)[C@H](Cc1ccccc1)NC(=O)CNC(=O)CN)C(=O)N[C@@H](Cc1ccccc1)C(N)=O (H-GGFSF[X5]F-NH2)
> 100	> 100	C/N=C(\NC)NCCCC[C@H](NC(=O)[C@H](Cc1ccccc1)NC(=O)[C@H](CO)NC(=O)[C@H](Cc1ccccc1)NC(=O)CNC(=O)CN)C(=O)N[C@@H](Cc1ccccc1)C(N)=O (H-GGFSF[X19]F-NH2)
> 100	> 100	C/N=C(\NC)NCC[C@H](NC(=O)[C@H](Cc1ccccc1)NC(=O)[C@H](CO)NC(=O)[C@H](Cc1ccccc1)NC(=O)CNC(=O)CN)C(=O)N[C@@H](Cc1ccccc1)C(N)=O (H-GGFSF[X13]F-NH2)
> 100	> 100	C/N=C(/NC)NCCC[C@H](NC(=O)[C@H](Cc1ccccc1)NC(=O)[C@H](CO)NC(=O)[C@H](Cc1ccccc1)NC(=O)CNC(=O)CN)C(=O)N[C@@H](Cc1ccccc1)C(N)=O (H-GGFSF[Arg(Me2s)]F-NH2)
> 100	> 100	N=C(NCCCC[C@H](NC(=O)[C@H](Cc1ccccc1)NC(=O)[C@H](CO)NC(=O)[C@H](Cc1ccccc1)NC(=O)CNC(=O)CN)C(=O)N[C@@H](Cc1ccccc1)C(N)=O)N1CCC1 (H-GGFSF[X24]F-NH2)
1.91	–	N=C(N)NCCCC[C@H](NC(=O)[C@H](Cc1ccccc1)NC(=O)[C@H](CO)NC(=O)[C@H](Cc1ccccc1)NC(=O)CNC(=O)CN)C(=O)N[C@@H](Cc1ccccc1)C(N)=O (H-GGFSF[hArg]F-NH2)
1.4	–	CCCNC(=N)NCCC[C@H](NC(=O)[C@H](Cc1ccccc1)NC(=O)[C@H](CO)NC(=O)[C@H](Cc1ccccc1)NC(=O)CNC(=O)CN)C(=O)N[C@@H](Cc1ccccc1)C(N)=O (H-GGFSF[Arg(ω-nPr)]F-NH2)
> 100	> 100	N=C(NCCC[C@H](NC(=O)[C@H](Cc1ccccc1)NC(=O)[C@H](CO)NC(=O)[C@H](Cc1ccccc1)NC(=O)CNC(=O)CN)C(=O)N[C@@H](Cc1ccccc1)C(N)=O)N1CCC1 (H-GGFSF[X6]F-NH2)
> 100	> 100	CCNC(=N)NCCCC[C@H](NC(=O)[C@H](Cc1ccccc1)NC(=O)[C@H](CO)NC(=O)[C@H](Cc1ccccc1)NC(=O)CNC(=O)CN)C(=O)N[C@@H](Cc1ccccc1)C(N)=O (H-GGFSF[X20]F-NH2)
> 100	> 100	CN(C)C(=N)NCCCC[C@H](NC(=O)[C@H](Cc1ccccc1)NC(=O)[C@H](CO)NC(=O)[C@H](Cc1ccccc1)NC(=O)CNC(=O)CN)C(=O)N[C@@H](Cc1ccccc1)C(N)=O (H-GGFSF[X3]F-NH2)
> 100	> 100	CCN(CC)C(=N)NCCC[C@H](NC(=O)[C@H](Cc1ccccc1)NC(=O)[C@H](CO)NC(=O)[C@H](Cc1ccccc1)NC(=O)CNC(=O)CN)C(=O)N[C@@H](Cc1ccccc1)C(N)=O (H-GGFSF[X8]F-NH2)
> 100	> 100	CNC(=N)NCCCC[C@H](NC(=O)[C@H](Cc1ccccc1)NC(=O)[C@H](CO)NC(=O)[C@H](Cc1ccccc1)NC(=O)CNC(=O)CN)C(=O)N[C@@H](Cc1ccccc1)C(N)=O (H-GGFSF[X10]F-NH2)
> 100	> 100	N=C(N)NCC[C@H](NC(=O)[C@H](Cc1ccccc1)NC(=O)[C@H](CO)NC(=O)[C@H](Cc1ccccc1)NC(=O)CNC(=O)CN)C(=O)N[C@@H](Cc1ccccc1)C(N)=O (H-GGFSF[Agb]F-NH2)
> 100	> 100	N=C(NCC[C@H](NC(=O)[C@H](Cc1ccccc1)NC(=O)[C@H](CO)NC(=O)[C@H](Cc1ccccc1)NC(=O)CNC(=O)CN)C(=O)N[C@@H](Cc1ccccc1)C(N)=O)N1CCC1 (H-GGFSF[X9]F-NH2)
> 100	> 100	CCN(C)C(=N)NCC[C@H](NC(=O)[C@H](Cc1ccccc1)NC(=O)[C@H](CO)NC(=O)[C@H](Cc1ccccc1)NC(=O)CNC(=O)CN)C(=O)N[C@@H](Cc1ccccc1)C(N)=O (H-GGFSF[X7]F-NH2)
> 100	> 100	CCCNC(=N)NCCCC[C@H](NC(=O)[C@H](Cc1ccccc1)NC(=O)[C@H](CO)NC(=O)[C@H](Cc1ccccc1)NC(=O)CNC(=O)CN)C(=O)N[C@@H](Cc1ccccc1)C(N)=O (H-GGFSF[X12]F-NH2)
> 100	> 100	CNC(=N)NCC[C@H](NC(=O)[C@H](Cc1ccccc1)NC(=O)[C@H](CO)NC(=O)[C@H](Cc1ccccc1)NC(=O)CNC(=O)CN)C(=O)N[C@@H](Cc1ccccc1)C(N)=O (H-GGFSF[X4]F-NH2)
> 100	> 100	C/N=C(/NCC[C@H](NC(=O)[C@H](Cc1ccccc1)NC(=O)[C@H](CO)NC(=O)[C@H](Cc1ccccc1)NC(=O)CNC(=O)CN)C(=O)N[C@@H](Cc1ccccc1)C(N)=O)N(C)C (H-GGFSF[X18]F-NH2)
1.37	–	CCNC(=N)NCCC[C@H](NC(=O)[C@H](Cc1ccccc1)NC(=O)[C@H](CO)NC(=O)[C@H](Cc1ccccc1)NC(=O)CNC(=O)CN)C(=O)N[C@@H](Cc1ccccc1)C(N)=O (H-GGFSF[Arg(Et)]F-NH2)
> 100	> 100	C/N=C(/NCCCC[C@H](NC(=O)[C@H](Cc1ccccc1)NC(=O)[C@H](CO)NC(=O)[C@H](Cc1ccccc1)NC(=O)CNC(=O)CN)C(=O)N[C@@H](Cc1ccccc1)C(N)=O)N(C)C (H-GGFSF[X25]F-NH2)

Molecule	EC50 [1] [µM]	IC50 [2] [µM]
H-GGFSFRF-NH2	1.64	–
